The text below walks through data of ChEMBL document CHEMBL4229393, “Duocarmycin SA, a potent antitumor antibiotic, sensitizes glioblastoma cells to proton radiation” (Bioorg Med Chem Lett, 2018).

For assay [1], the system named is U138-MG. Kind of assay: Cytotoxicity against human U138MG cells assessed as decrease in cell viability at 0.5 to 1 nM after 72 hrs in presence of 2 Gy dose of proton irradiation by trypan blue dye based assay. In kind it is functional. The gist of the method: (§1)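 U-138 MG cells received the drug at 0.1, 0.5 or 1.0 nM, alone or combined with a 2 Gy proton exposure. Viable cell number was counted at 72 h. The dose enhancement ratio was calculated from combined versus single treatments.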

For assay [2], the system named is U138-MG. Kind of assay: Induction of necrosis in human U138MG cells at 0.1 nM after 72 hrs in presence of 6 Gy dose of proton irradiation by 7-AAD staining based flow cytometry. The assay is classed as functional, cell-based. (In general: In flow cytometry, cells or beads pass a laser one at a time.)
The subject of assay [3] is U138-MG. Kind of assay: Anticlonogenic activity against human U138MG cells assessed as decrease in cell survival after 14 days by methylene blue staining based method. In kind it is functional. Conditions: 336 h. In outline: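 Clonogenic survival of U-138 MG human glioblastoma cells after drug exposure alone. Colonies of 50 or more cells were counted 14 days after exposure, and survival curves were calculated from the counts.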

In assay [4] the test system is U138-MG. Kind of assay: Cytotoxicity against human U138MG cells assessed as cell survival at higher doses after 72 hrs by trypan blue dye based assay. In kind it is functional.
For assay [5], the system named is U138-MG. Description: Cytotoxicity against human U138MG cells assessed as cell survival at 0.1 nM after 72 hrs by trypan blue dye based assay. In kind it is functional. To be noted: read-out: Survival.
In assay [6] the test system is U138-MG. Kind of assay: Anticlonogenic activity against human U138MG cells assessed as decrease in cell survival pretreated for 2 hrs followed by 1 to 8 Gy dose of proton irradiation measured after 10 to 14 days by methylene blue staining based method. Conditions: light or radiation study. In kind it is functional. In outline: (§2)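 U-138 MG cells were exposed to 0.001 nM drug before proton irradiation at 1–8 Gy. Colonies of at least 50 cells were counted 14 days after exposure, and survival fractions and curves were derived.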

Assay [7] has as its system U138-MG. Description: Cytotoxicity against human U138MG cells assessed as decrease in cell viability after 72 hrs by trypan blue dye based assay. In kind it is functional.
Assay [8] concerns U138-MG. Kind of assay: Induction of necrosis in human U138MG cells at 0.1 nM after 72 hrs by 7-AAD staining based flow cytometry. In kind it is functional, cell-based. In outline:
(§3)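 U-138 MG cells were treated with 0.1 nM drug and analysed by flow cytometry at 72 h: annexin V binding for apoptosis and 7-AAD uptake for necrosis.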

In assay [9] the test system is U138-MG. Description: Induction of apoptosis in human U138MG cells assessed as dose enhancement ratio at 0.1 nM after 72 hrs in presence of 2 Gy dose of proton irradiation by Annexin V staining based flow cytometry. In kind it is functional. The gist of the method:
(§4)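 Flow cytometry of U-138 MG cells 72 h after 0.1 nM drug combined with 2 Gy protons: annexin V for apoptosis, 7-AAD for necrosis. The enhancement ratio was derived against single treatments.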

The test system of assay [10] is U138-MG. Description: Anticlonogenic activity against human U138MG cells assessed as cell survival at 0.001 nM pretreated for 2 hrs followed by 1 to 8 Gy dose of proton irradiation measured after 10 to 14 days by methylene blue staining based method. In kind it is functional. To be noted: light or radiation study, read-out: Survival. The gist of the method:
as §2

The subject of assay [11] is U138-MG. Description: Cytotoxicity against human U138MG cells assessed as dose enhancement ratio at 0.1 nM after 72 hrs in presence of 2 Gy dose of proton irradiation by trypan blue dye based assay. The assay is classed as functional. The gist of the method:
as §1

Assay [12] has as its system U138-MG. Kind of assay: Induction of apoptosis in human U138MG cells at 0.1 nM after 72 hrs in presence of 6 Gy dose of proton irradiation by Annexin V staining based flow cytometry. The assay is classed as functional, cell-based.
In assay [13] the test system is U138-MG. Description: Induction of necrosis in human U138MG cells assessed as dose enhancement ratio at 0.1 nM after 72 hrs in presence of 2 Gy dose of proton irradiation by 7-AAD staining based flow cytometry. The assay is classed as functional. The gist of the method:
as §4

Assay [14] deals with U138-MG. Kind of assay: Cytotoxicity against human U138MG cells assessed as cell survival at 0.5 nM after 72 hrs by trypan blue dye based assay. In kind it is functional. Conditions: read-out: Survival.
In assay [15] the test system is U138-MG. Description: Induction of apoptosis in human U138MG cells at 0.1 nM after 72 hrs by Annexin V staining based flow cytometry. The assay is classed as functional, cell-based. The gist of the method: as §3
The subject of assay [16] is U138-MG. Description: Anticlonogenic activity against human U138MG cells assessed as dose enhancement ratio pretreated for 2 hrs followed by 1 to 8 Gy dose of proton irradiation measured after 10 to 14 days by methylene blue staining based method. In kind it is functional. In outline: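 U-138 MG clonogenic assay: cells were pretreated with 0.001 nM drug, then given 1–8 Gy protons. Colonies of 50 or more cells were counted at 14 days. The ratio compares the combined survival fraction with that expected from each modality given separately.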

Active and inactive are the calls of the source. The rule behind the calls is not given here.

Take `COC(=O)c1cc2c([nH]1)C(=O)C=C1N(C(=O)c3cc4cc(OC)c(OC)c(OC)c4[nH]3)C[C@H]3C[C@]123` [DUOCARMYCIN]: the result with U138-MG [1], in the assay on U138-MG [4], in the assay on U138-MG [8] and in the assay on U138-MG [15] was Active. Further, the outcome with U138-MG [2] and with U138-MG [12] was inactive. Moreover, the figures for the half-maximal inhibitory concentration (IC50) in the assay on U138-MG [3], in the assay on U138-MG [6] and with U138-MG [7] were 0.0018 nM, 0.443 nM and 0.4 nM, respectively. Besides, the viability at 0.0001 µM in the assay with U138-MG [5] was determined as 65%. Besides, the Activity result in the assay with U138-MG [7] was “Dose-dependent effect”. The Ratio with U138-MG [9] amounted to 2.5; in the assay on U138-MG [11], 1.6; in the assay on U138-MG [13], 4; with U138-MG [16] it was 2.17. Besides, in the assay with U138-MG [10], the viability at 1 pM was determined as 54%. Also, in the assay on U138-MG [14], the viability at 0.0005 µM was 25%.
